Legend:
Adenosine deaminase [1] = target: T1, Adenosine deaminase (Homo sapiens, UniProt P00813); experiment: Inhibition constant (Ki) against Human erythrocyte adenosine deaminase
T1 sequence (P00813 whole entry): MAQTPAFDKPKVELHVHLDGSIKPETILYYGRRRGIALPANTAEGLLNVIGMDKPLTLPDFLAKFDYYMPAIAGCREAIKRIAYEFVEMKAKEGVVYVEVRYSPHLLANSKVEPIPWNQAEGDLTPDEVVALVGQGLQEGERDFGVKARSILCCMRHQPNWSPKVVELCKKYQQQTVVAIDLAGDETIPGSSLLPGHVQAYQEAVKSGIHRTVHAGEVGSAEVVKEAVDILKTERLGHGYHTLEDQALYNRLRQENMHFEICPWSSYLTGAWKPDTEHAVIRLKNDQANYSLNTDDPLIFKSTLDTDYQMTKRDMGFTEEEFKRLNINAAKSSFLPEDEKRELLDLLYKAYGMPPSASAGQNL

HeLa [2] = experiment: In vitro antitumor activity against human HeLa cell line at 144 h; type: functional; conditions: read-out: ID50 (the source's name)
Summary of the method: (§1)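 Human HeLa (cervix carcinoma) and KB (oral epidermoid carcinoma) monolayers in Eagle's MEM with nonessential amino acids, Earle's BSS, 10% fetal calf serum and penicillin/streptomycin/kanamycin. Exponentially growing cells (5×10^5) were exposed to varying drug concentrations for 72 or 144 h and counted by Coulter counter. ID50 is the concentration giving 50% growth inhibition versus untreated controls.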

HeLa [3] = experiment: In vitro antitumor activity against human HeLa cell line at 72 h; type: functional; conditions: read-out: ID50 (the source's name); summary of the method: as §1
KB [4] = experiment: In vitro antitumor activity against human KB cell line at 144 h; type: functional; conditions: read-out: ID50 (the source's name); summary of the method: as §1
KB [5] = experiment: In vitro antitumor activity against human KB cell line at 72 h; type: functional; conditions: read-out: ID50 (the source's name); summary of the method: as §1
L1210 = experiment: In vitro antitumor activity against murine L1210 cell line at 72 h; type: functional; conditions: Mus musculus, L1210, 72 h; read-out: ID50 (the source's name)
P388 [6] = experiment: In vitro antitumor activity against murine P388 cell line at 72 h; type: functional; conditions: Mus musculus, P388, 72 h; read-out: ID50 (the source's name)
P388 [7] = experiment: In vitro antitumor activity against murine doxorubicin resistant P388 cell line at 72 h; type: functional; conditions: Mus musculus, P388, 72 h; read-out: ID50 (the source's name)
HeLa [8] = experiment: In vitro antitumor activity against human HeLa cell line at 144 hr; type: functional; conditions: read-out: ID50 (the source's name); summary of the method: as §1
P388 [9] = experiment: In vitro antitumor activity against murine doxorubicin-resistant P388 cell line at 72 h; type: functional; conditions: Mus musculus, P388, 72 h; read-out: ID50 (the source's name)
Adenosine deaminase [10] = target: T2, Adenosine deaminase (Bos taurus, UniProt P56658); experiment: Inhibition constant (Ki) against calf intestine adenosine deaminase
T2 sequence (P56658 whole entry): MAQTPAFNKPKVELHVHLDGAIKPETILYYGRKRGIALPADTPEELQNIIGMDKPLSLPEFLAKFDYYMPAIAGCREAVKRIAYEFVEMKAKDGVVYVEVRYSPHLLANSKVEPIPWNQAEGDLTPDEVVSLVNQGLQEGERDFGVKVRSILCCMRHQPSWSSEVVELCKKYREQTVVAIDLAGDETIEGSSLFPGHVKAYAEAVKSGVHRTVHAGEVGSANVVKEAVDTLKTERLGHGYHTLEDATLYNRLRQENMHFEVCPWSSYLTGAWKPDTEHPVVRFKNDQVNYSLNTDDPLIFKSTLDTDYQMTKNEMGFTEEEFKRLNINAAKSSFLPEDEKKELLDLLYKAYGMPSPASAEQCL

Work on `CCCCCCC(C(C)O)n1cnc2c(N)ccnc21` (centres undefined) yielded a Ki (Adenosine deaminase [1]) of 0.12 µM, an IC50 (HeLa [2]) of 21.8 µM and an IC50 (HeLa [3]) of 112 µM. It also gave an IC50 (KB [4]) of 30 µM, an IC50 (KB [5]) of 49.1 µM and an IC50 (L1210) of 49.1 µM. The IC50 (P388 [6]) was 98.2 µM and the IC50 (P388 [7]) was 38.2 µM.

`Nc1ncnc2c1ncn2[C@@H]1O[C@H](CO)[C@@H](O)[C@@H]1O` [VIDARABINE] was tested, and the IC50 (HeLa [8]) was 27.7 µM, the IC50 (HeLa [3]) was 46 µM and the IC50 (KB [4]) was 25.4 µM. The IC50 (KB [5]) was 89.8 µM, the IC50 (L1210) was 23.6 µM and the IC50 (P388 [6]) was 12.7 µM. For the same compound, the IC50 (P388 [9]) was 10.8 µM.

In the case of `CCCCCCC(C(C)O)n1cnc2c(N)cccc21` (centres undefined), the Ki (Adenosine deaminase [10]) is reported as 71 µM, the Ki (Adenosine deaminase [1]) is reported as 15 µM and the IC50 (HeLa [8]) is reported as 18.6 µM. For the same compound, the IC50 (HeLa [3]) was 38.3 µM, the IC50 (KB [4]) was 30.1 µM and the IC50 (KB [5]) was 32.8 µM. The IC50 (L1210) was 26.8 µM, the IC50 (P388 [6]) was 62.9 µM and the IC50 (P388 [9]) was 47.9 µM.

Compound `CCCCCCC(C(C)O)n1cnc2c(N)nccc21` (centres undefined) has a Ki (Adenosine deaminase [1]) of 0.0063 µM, an IC50 (HeLa [2]) of 18.6 µM and an IC50 (HeLa [3]) of 142 µM. It also gave an IC50 (KB [4]) of 5.5 µM, an IC50 (KB [5]) of 31.9 µM and an IC50 (L1210) of 18.6 µM. It also gave an IC50 (P388 [6]) of 21.8 µM and an IC50 (P388 [7]) of 19.2 µM.

`CCCCCC[C@@H]([C@@H](C)O)n1cnc2c(N)ncnc21` [EHNA] gave a Ki (Adenosine deaminase [1]) of 0.0043 µM, an IC50 (HeLa [2]) of 23.4 µM and an IC50 (HeLa [3]) of 179 µM. The IC50 (KB [4]) was 46.3 µM, the IC50 (KB [5]) was 81.6 µM and the IC50 (L1210) was 22.9 µM. For the same compound, the IC50 (P388 [6]) was 27.2 µM and the IC50 (P388 [7]) was 13.4 µM.

In the case of `CCCCCCC(C(C)O)n1ccc2c(N)ncnc21` (centres undefined), the Ki (Adenosine deaminase [10]) is reported as 400 µM, the Ki (Adenosine deaminase [1]) is reported as 180 µM and the IC50 (HeLa [2]) is reported as 4.7 µM. It also gave an IC50 (HeLa [3]) of 60.4 µM, an IC50 (KB [4]) of 8.5 µM and an IC50 (KB [5]) of 20.7 µM. The IC50 (L1210) was 18.4 µM, the IC50 (P388 [6]) was 20.7 µM and the IC50 (P388 [7]) was 3.8 µM.

Reference: ChEMBL document CHEMBL1124034, “Adenosine deaminase inhibitors. Synthesis and biological activity of deaza analogues of erythro-9-(2-hydroxy-3-nonyl)adenine” (J Med Chem, 1988)
